Laboratory results reported in ChEMBL document CHEMBL4316652, “Kenalactams A-E, Polyene Macrolactams Isolated from Nocardiopsis CG3” (J Nat Prod, 2019).
In brackets after ≈: the same amount, converted by molar mass. Activity calls are given as the source filed them. No cut-off for these calls is given here.

Columns and labels:
Candida albicans [1] = test: Antifungal activity against amphotericin B-resistant Candida albicans; assay type: functional
Procedure, shortened: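 Broth serial dilution MIC in 96-well plates using MYG medium for fungi (1.0% phytone peptone, 1.0% glucose, 50 mM HEPES, pH 7.0). Compounds were added as 20 µL aliquots of a 1 mg/mL stock, giving 67 μg/mL final in the first well. Methanol served as negative control.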

L929 = test: Cytotoxicity against mouse L929 cells measured after 5 days by MTT assay; assay type: cell-based
KB 3-1 = test: Cytotoxicity against human KB3-1 cells measured after 5 days by MTT assay; assay type: functional, cell-based
MCF7 = test: Cytotoxicity against human MCF7 cells measured after 5 days by MTT assay; assay type: functional, cell-based; conditions: MCF7, 120 h
PC-3 = test: Cytotoxicity against human PC3 cells measured after 5 days by MTT assay; assay type: functional, cell-based; conditions: PC-3, 120 h
A549 = test: Cytotoxicity against human A549 cells measured after 5 days by MTT assay; assay type: functional, cell-based; conditions: A549, 120 h
SK-OV-3 = test: Cytotoxicity against human SKOV3 cells measured after 5 days by MTT assay; assay type: functional, cell-based; conditions: SK-OV-3, 120 h
Staphylococcus aureus = test: Antibacterial activity against Staphylococcus aureus Newman by serial dilution method; assay type: functional
Escherichia coli = test: Antibacterial activity against Escherichia coli DSM1116 by serial dilution method; assay type: functional
Bacillus subtilis = test: Antibacterial activity against Bacillus subtilis DSM10 by serial dilution method; assay type: functional
Mucor hiemalis = test: Antifungal activity against Mucor hiemalis DSM 2656 by serial dilution method; assay type: functional
Procedure, shortened: (§1)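 Fungi were tested by serial dilution in MYG medium (1.0% phytone peptone, 1.0% glucose, 50 mM HEPES, pH 7.0). The top well held 67 μg/mL final, from a 1 mg/mL stock. Methanol served as negative control. The MIC was recorded.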

Candida albicans [2] = test: Antifungal activity against Candida albicans DSM 1665 by serial dilution method; assay type: functional; procedure, shortened: as §1
Hepatitis C virus = test: Antiviral activity against HCV JC1 infected in human Huh7.5 cells assessed as reduction in viral infection treated for 4 hrs followed by compound washout and measured after 3 days by luciferase reporter gene assay; assay type: functional, organism-based; conditions: Hepacivirus hominis
Procedure, shortened: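 Huh-7.5 cells were electroporated with the Luc-Jc1 reporter virus in the presence of compound. After 4 h the inoculum was removed, and the monolayers were washed three times with PBS and given fresh compound-free medium. Cells were lysed at 3 days for luciferase read-out. Runs were in duplicate, reported as mean and standard deviation.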

Trypanosoma brucei = test: Antimicrobial activity against Trypanosoma brucei; assay type: functional
[3] = Mus musculus, L929, 120 h, read-out: IC50
[4] = Homo sapiens, KB 3-1, 120 h, read-out: IC50

Row | Molecule | IC50 (KB 3-1; [4]) [µM] | IC50 (PC-3) [µM] | IC50 (A549) [µM] | IC50 (SK-OV-3) [µM] | MIC (Staphylococcus aureus) | MIC (Escherichia coli) | MIC (Bacillus subtilis) | MIC (Mucor hiemalis) | MIC (Candida albicans [2]) | Activity (Hepatitis C virus) | other results
1 | CC1=C\C=C\C=C\C(C)CNC(=O)/C=C(O)/C=C/C(C)=C/C=C/C(O)C(O)C(O)C(=O)/C=C\C=C\1 (stereo unspecified) |  |  |  |  |  |  |  |  |  |  | MIC (Candida albicans [1]): 4 µg/mL (≈ 8.31 µM)
2 | CC1=C\C=C\C=C\C=C/C=C\[C@H](C)CNC(=O)/C(C)=C/C=C/C=C/C=C\C=C/[C@H](C)CNC(=O)\C(C)=C\1 | 5.4 | 5 | 32.1 | 10 | 16.7 µg/mL (≈ 33.5 µM) | inactive | inactive | inactive | inactive | Active | IC50 (L929; [3]): 42.2 µM; IC50 (MCF7): 18.1 µM
3 | CC1=C/[C@H](O)[C@H](O)\C=C/C=C/C=C/C=C\C=C/[C@H](C)CNC(=O)/C=C/C=C/1 |  |  |  |  |  |  |  |  |  |  | IC50 (L929; l929): Non-Toxic; IC50 (KB 3-1; kb 3-1): Not Active
4 | C/C1=C/C=C/C(C)=C/C=C/C=C\C=C/[C@H](C)CNC(=O)/C(C)=C/C=C/C(C)=C/C=C/C=C\C=C/[C@H](C)CNC1=O |  |  |  |  |  | inactive | inactive | inactive | inactive | Active | 
5 | CC1=C\C=C\C[C@H](C)NC(=O)/C=C/C=C/C=C/[C@H](C)[C@@H](O)[C@H](O)[C@@H](O)C[C@@H](O)/C=C\C=C\C(C)=C\1 |  |  |  |  |  |  |  |  |  |  | MIC (Trypanosoma brucei): 0.8 µM (≈ 0.387 µg/mL)
6 | C/C(=C\c1csc(C)n1)[C@@H]1C[C@@H]2O[C@]2(C)CCC[C@H](C)[C@H](O)[C@@H](C)C(=O)C(C)(C)[C@@H](O)CC(=O)O1 [PATUPILONE] | 5.3e-05 | 0.0022 | 0.004 | 0.00024 |  |  |  |  |  |  | IC50 (L929; [3]): 0.00075 µM; IC50 (MCF7): 7.4e-05 µM
7 | CC1=C/[C@H](O)[C@H](O)\C=C/C=C/C=C/C=C\C=C/[C@H](C)CNC(=O)\C=C/C=C/1 |  |  |  |  | inactive | inactive | inactive | inactive | inactive | inactive | 
8 | CC1=C\C=C\C=C/C=C\[C@H](C)CNC(=O)/C(C)=C/C=C/C(C)=C/C=C/C=C\C=C/[C@H](C)CNC(=O)\C(C)=C\C=C\1 | 2.4 | 2.1 | 6.5 | 5.5 | 66.7 µg/mL (≈ 124 µM) |  |  |  |  |  | IC50 (L929; l929): Non-Toxic
9 | C\C1=C/C=C/C=C/C=C\C=C/[C@H](C)CNC(=O)/C(C)=C/C=C/C=C/C=C\C=C/[C@H](C)CNC1=O | 6.8 | 6.3 | 16.3 | 14.2 | 66.7 µg/mL (≈ 145 µM) | inactive | inactive | 66.7 µg/mL (≈ 145 µM) | 66.7 µg/mL (≈ 145 µM) | Active | IC50 (L929; [3]): 32.8 µM; IC50 (MCF7): 16.4 µM
10 | CN(C)[C@@H]1C(O)=C(C(N)=O)C(=O)[C@@]2(O)C(O)=C3C(=O)c4c(O)cccc4[C@@](C)(O)[C@H]3[C@H](O)[C@@H]12 [OXYTETRACYCLINE] |  |  |  |  | 0.05 µg/mL (≈ 0.109 µM) | 1.66 µg/mL (≈ 3.61 µM) | 2.08 µg/mL (≈ 4.52 µM) |  |  |  | 
11 | NYSTATIN |  |  |  |  |  |  |  | 4.16 µg/mL | 8.8 µg/mL |  | 
